Experiments:
[1] = Cytotoxicity against human MT4 cells after 96 hrs by MTT assay; assay type: cell-based
Method in brief: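 Exponentially growing MT-4 cells seeded at 1×10^5 cells/mL in RPMI-1640 with 10% FBS, penicillin and streptomycin. Incubated with serial compound dilutions at 37 °C, 5% CO2 for 96 h; viability by MTT. CC50 by linear regression relative to untreated controls; mean of three independent determinations.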

[2] = system: Human immunodeficiency virus 1; assay: Antiviral activity against HIV1 3B infected in human MT4 cells assessed as inhibition of virus-induced cytopathogenicity after 4 days by MTT assay; assay type: functional, organism-based; conditions: Human immunodeficiency virus 1, 3B, MT4, 96 h
Method in brief: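 MT-4 cells (1×10^4 per well) were infected with HIV-1 IIIB at 100 CCID50, m.o.i. 0.01, together with serial compound dilutions. Viability was read by MTT after 4 days at 37 °C. EC50 was taken by linear regression versus untreated controls. Mean of three determinations.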

[3] = Cytotoxicity against MDBK cells after 48 to 96 hrs by MTT assay; assay type: cell-based, Bos taurus; conditions: cattle
Method in brief: (§1)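 MDBK seeded at 6×10^5 and BHK at 1×10^6 cells/mL in MEM-Earle's with L-glutamine, 1 mM pyruvate, kanamycin, plus 10% horse serum (MDBK) or 10% FBS (BHK). Cells were grown at 37 °C, 5% CO2 with serial compound dilutions (DMSO stocks diluted in medium). Viability by MTT after 48–96 h. CC50 was taken by linear regression versus untreated controls; three independent determinations.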

[4] = Antiviral activity against Bovine viral diarrhea virus 1-NADL infected in MDBK cells assessed as inhibition of virus-induced cytopathogenicity after 3 to 4 days by MTT assay; assay type: functional, cell-based; conditions: Bovine viral diarrhea virus isolates and strains
Method in brief: (§2)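 Host cells were seeded in 96-well plates at 3×10^4 cells/well (MDBK) or 5×10^4 cells/well (BHK-21) and grown to confluent monolayers overnight. They were infected at m.o.i. 0.01 in maintenance MEM with 0.5% inactivated FBS. Serial compound dilutions were added after 1 h. Viability was read by MTT after 3–4 days at 37 °C. EC50 was taken by linear regression against untreated controls. Mean of three determinations.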

[5] = Cytotoxicity against BHK21 cells after 48 to 96 hrs by MTT assay; assay type: cell-based, Mesocricetus auratus, BHK-21; conditions: hamster; method in brief: as §1
Yellow fever virus = assay: Antiviral activity against Yellow fever virus 17D Stamaril Pasteur J07B01 infected in hamster BHK21 cells assessed as inhibition of virus-induced cytopathogenicity after 3 to 4 days by MTT assay; assay type: functional, cell-based; conditions: Stamaril Pasteur J07B01, BHK-21; method in brief: as §2
Reovirus sp. = assay: Antiviral activity against Reovirus type-1 3651 infected in hamster BHK21 cells assessed as inhibition of virus-induced cytopathogenicity after 3 to 4 days by MTT assay; assay type: functional, organism-based; conditions: Reovirus sp., 3651, BHK-21; method in brief: as §2
[6] = Cytotoxicity against african green monkey Vero 76 cells after 48 to 96 hrs by crystal violet staining; assay type: cell-based; conditions: chlorocebus sabaeus
Method in brief: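 Vero-76 cells were seeded at 4×10^5 cells/mL in D-MEM with L-glutamine, kanamycin and 10% FBS, then exposed to serial compound dilutions at 37 °C, 5% CO2 for 48–96 h. Viability was read by crystal violet staining. 50% cytotoxic concentration by linear regression relative to untreated controls; mean of three independent determinations.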

Coxsackievirus B5 = assay: Antiviral activity against Human coxsackievirus B5 Ohio-1 infected in african green monkey Vero 76 cells assessed as reduction of virus-induced plaque formation after 3 days using crystal violet staining; assay type: functional, organism-based; conditions: Enterovirus B, Ohio-1, Vero, 72 h
Poliovirus 1 = assay: Antiviral activity against Human poliovirus 1 strain Sabin Chat infected in african green monkey Vero 76 cells assessed as virus-induced reduction of plaque formation after 2 days using crystal violet staining; assay type: functional, cell-based; conditions: Enterovirus C, 48 h
Human orthopneumovirus = assay: Antiviral activity against Human respiratory syncytial virus A2 infected in african green monkey Vero 76 cells assessed as reduction of virus-induced plaque formation after 5 days using crystal violet staining; assay type: functional, organism-based; conditions: 120 h
[7] = system: Vesicular stomatitis Indiana virus; assay: Antiviral activity against clinical isolate Vesicular stomatitis Indiana virus infected in african green monkey Vero 76 cells assessed as reduction of virus-induced plaque formation after 2 days using crystal violet staining; assay type: functional, organism-based; conditions: 48 h
[8] = Antiviral activity against Vaccinia virus Lister Elstree infected in african green monkey Vero 76 cells assessed as reduction of virus-induced plaque formation after 3 days using crystal violet staining; assay type: functional, cell-based; conditions: 72 h
Human alphaherpesvirus 1 = assay: Antiviral activity against Human herpesvirus 1 strain KOS infected in african green monkey Vero 76 cells assessed as reduction of virus-induced plaque formation after 3 days using crystal violet staining; assay type: functional, organism-based; conditions: Human alphaherpesvirus 1, KOS, 72 h

SMILES | CC50 at 96 h [1] | EC50 [2] | CC50 [3] | EC50 [4] | CC50 [5] | EC50 (Yellow fever virus) | EC50 (Reovirus sp.) | CC50 [6] | EC50 (Coxsackievirus B5) | EC50 (Poliovirus 1) | EC50 (Human orthopneumovirus) | EC50 [7] | EC50 [8] | EC50 (Human alphaherpesvirus 1)
O=[N+]([O-])c1ccc(-c2nc3cc4cccnc4cc3[nH]2)cc1 | > 100 µM | > 100 µM | 90 µM | 20 µM | > 100 µM | > 100 µM | 67 µM | 95 µM | 35 µM | > 95 µM | > 95 µM | > 95 µM | > 95 µM | 
O=[N+]([O-])c1ccc(-c2nc3cc4cccnc4cc3[nH]2)c2ccccc12 | 6 µM | > 6 µM | 18 µM | > 18 µM | > 100 µM | > 100 µM | 50 µM | > 100 µM | > 100 µM | > 100 µM | > 100 µM | > 100 µM | > 100 µM | 
c1cnc2cc3nccnc3cc2c1 | > 100 µM | > 100 µM | > 100 µM | > 100 µM | > 100 µM | > 100 µM |  | > 100 µM | > 100 µM | > 100 µM |  | > 100 µM | > 100 µM | > 100 µM
C[C@@]1(O)[C@H](O)[C@@H](CO)O[C@H]1n1ccc(N)nc1=O |  |  |  |  | > 100 µM |  | 16 µM |  |  |  |  |  |  | 
c1cnc2cc3[nH]nnc3cc2c1 | 40 µM | > 40 µM | > 100 µM | > 100 µM | > 100 µM | > 100 µM | > 100 µM | > 100 µM | > 100 µM | > 100 µM | > 100 µM | > 100 µM | > 100 µM | > 100 µM
[O-][n+]1n[nH]c2c(Cl)c3ncccc3cc21 | > 100 µM | > 100 µM | > 100 µM | > 100 µM | > 100 µM | > 100 µM |  | > 100 µM | 86 µM | > 100 µM | > 100 µM | > 100 µM | > 100 µM | > 100 µM
C[C@@]1(O)[C@H](O)[C@@H](CO)O[C@H]1n1cnc2c(=O)[nH]c(N)nc21 [2'-B-METHYL-GUANOSINE] |  |  | > 10 µM | 1.1 µM | > 10 µM | 1.9 µM |  |  |  |  |  |  |  | 
C#C[C@@]1(O)[C@H](O)[C@@H](CO)O[C@H]1n1ccc(N)nc1=O [2'-ETHYNYL-D-CYTIDINE] |  |  |  |  |  |  |  | > 100 µM | 27 µM |  |  |  |  | 
O=c1cnn([C@@H]2O[C@H](CO)[C@@H](O)[C@H]2O)c(=O)[nH]1 [6-AZAURIDINE] |  |  |  |  |  |  |  | ≥ 12.5 µM |  |  | 1.2 µM |  |  | 
Nc1nc2c(ncn2COCCO)c(=O)[nH]1 [ACYCLOVIR] |  |  |  |  |  |  |  | > 100 µM |  |  |  |  |  | 
O=C1Nc2ccc(Cl)cc2[C@@](C#CC2CC2)(C(F)(F)F)O1 [EFAVIRENZ] | 40 µM |  |  |  |  |  |  |  |  |  |  |  |  | 
COc1c(C)c2c(c(O)c1C/C=C(\C)CCC(=O)O)C(=O)OC2 [MYCOPHENOLIC ACID] |  |  |  |  |  |  |  | ≥ 12.5 µM |  |  |  |  | 1.5 µM | 

Reference: ChEMBL document CHEMBL1938334, “Quinoline tricyclic derivatives. Design, synthesis and evaluation of the antiviral activity of three new classes of RNA-dependent RNA polymerase inhibitors” (Bioorg Med Chem, 2011)
